{"source": "paper PMC6579116", "about": "(Macromolecular bioscience, 2019)", "key": {"[1]": {"tested_on": "atherosclerosis in LDLR KO mice fed high fat diet", "test": "Atherosclerosis treatment study", "type": "in vivo, mouse", "conditions": "both sexes; IV twice per week for 8 weeks", "in_short": "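LDLR KO mice on high-fat diet (20% fat, 0.2% cholesterol, 34% sucrose) from 4 weeks of age. After 14 weeks on diet, IV injection under isoflurane (dorsal penile vein, males; retro-orbital, females) twice weekly for 8 weeks. […] Controls: PBS, scrambled PA. Aortic root sections stained with Oil Red O; plaque area/total root area. n=8–10 mice/group; ANOVA with post-hoc t-test.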"}, "[2]": {"test": "Treatment study serum chemistry", "type": "in vivo, mouse", "conditions": "for Creatine: 6 mg/kg"}, "[3]": {"test": "TEM analysis of nanofiber formation, diameter and length", "type": "physicochemical", "conditions": "1 mM in PBS, 30 measurements from three images; for Length, Average / Length, Median: ImageJ", "in_short": "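Nanofiber diameter and length were measured by hand on TEM images in ImageJ; overlapping fibers ruled out automated tracing.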"}, "[4]": {"conditions": "male LDLR KO mice, IV twice per week for 8 weeks"}}}
{"molecule": "O=C(O)Cc1cccc(OCCCN(Cc2cccc(C(F)(F)F)c2Cl)CC(c2ccccc2)c2ccccc2)c1", "note": "[LXR, GW3965, reference compound]", "values": [{"measurement": "reversal of atherosclerosis from baseline levels", "setting": "[1]", "result": "approximately 5%"}, {"measurement": "liver toxicity: aspartate aminotransferase (AST) in the blood in comparison to PBS, male mice", "setting": "[2]; mouse, in vivo, iv", "result": "significantly elevated levels"}]}
{"molecule": "C16-V2A2E2-G-DWFKAFYDKVAEKFKEAF-NH2 [ApoA1 PA]", "values": [{"measurement": "liver toxicity: aspartate aminotransferase (AST) in the blood in comparison to PBS, male mice", "setting": "[2]; [4]", "result": "Neither ApoA1-LXR PAs nor ApoA1 PAs increased AST levels"}, {"measurement": "Creatine", "setting": "[2]; mouse, in vivo, iv", "result": "0(0–0.1) 0(0–0.1) 0(0–0.1) U/L"}, {"measurement": "Diameter, Max.", "setting": "[3]", "result": 14.4, "unit": "nm"}, {"measurement": "Diameter, Min.", "setting": "[3]", "result": 6.2, "unit": "nm"}, {"measurement": "Length, Max.", "setting": "[3]", "result": 2183.3, "unit": "nm"}, {"measurement": "Length, Min.", "setting": "[3]", "result": 39.4, "unit": "nm"}, {"measurement": "Length, Average", "setting": "[3]", "result": 626.9, "unit": "nm"}, {"measurement": "Length, Median", "setting": "[3]", "result": 615.9, "unit": "nm"}]}
{"molecule": "C16-V2A2E2-C-DWFAKDYFKKAFVEEFAK-NH2 [Scr PA]", "values": [{"measurement": "liver toxicity: aspartate aminotransferase (AST) in the blood in comparison to PBS, male mice", "setting": "[2]; [4]", "result": "significantly elevated levels"}, {"measurement": "Creatine", "setting": "[2]; mouse, in vivo, iv", "result": "0(0–0.1) 0(0–0.1) 0(0–0.1) U/L"}, {"measurement": "Diameter, Max.", "setting": "[3]", "result": 18.3, "unit": "nm"}, {"measurement": "Diameter, Min.", "setting": "[3]", "result": 8.8, "unit": "nm"}, {"measurement": "Length, Max.", "setting": "[3]", "result": 1472.9, "unit": "nm"}, {"measurement": "Length, Min.", "setting": "[3]", "result": 30.0, "unit": "nm"}, {"measurement": "Length, Average", "setting": "[3]", "result": 403.8, "unit": "nm"}, {"measurement": "Length, Median", "setting": "[3]", "result": 257.6, "unit": "nm"}]}
